Source: ChEMBL document CHEMBL4049421, “Design, Synthesis, and Pharmacological Characterization of N-(4-(2 (6,7-Dimethoxy-3,4-dihydroisoquinolin-2(1H)yl)ethyl)phenyl)quinazolin-4-amine Derivatives: Novel Inhibitors Reversing P-Glycoprotein-Mediated Multidrug Resistance” (J Med Chem, 2017)
pEC50, pIC50: −log10 of the molar value. Activity calls are given as the source filed them. The rule behind the calls is not given here.

Experiments:
[1] = Cytotoxicity against human K562/A02 cells assessed as cell viability at 1.0 uM after 48 hrs by MTT assay (reference value: >99%); assay type: cell-based; details: read-out: Activity
K562 = assay: Cytotoxicity against human K562 cells assessed as suppression of cell viability after 48 hrs by MTT assay; assay type: cell-based; details: K562, 48 h
Summary of the method: (§1)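 MTT assay on HUVEC, K562 or K562/A02 cells seeded at 1×10^4 cells per well, using serial compound concentrations. Formazan was dissolved in DMSO and read at 490 nm. IC50 was obtained from log dose–response curves, mean ± SD of three independent tests.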

K562/A02 [2] = assay: Cytotoxicity against human K562/A02 cells assessed as suppression of cell viability after 48 hrs by MTT assay; assay type: cell-based; details: K562/A02, 48 h; summary of the method: as §1
[3] = Inhibition of P-gp in human K562/A02 cells assessed as potentiation of doxorubicin-induced cytotoxicity by measuring fold reduction in doxorubicin IC50 after 48 hrs by MTT assay relative to doxorubicin alone; assay type: cell-based; details: K562/A02, 48 h
Summary of the method: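 K562/A02 cells (1×10^4 cells per well) were exposed to a DOX concentration series, alone or with modulator at 1.0 μM, for 48 h. Viability was read by MTT at 490 nm. Reversal fold = DOX IC50 without inhibitor / DOX IC50 with inhibitor, mean ± SD of three tests.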

[4] = Selective index, ratio of IC50 for human K562/A02 cells to EC50 for inhibition of P-gp in human K562/A02 cells assessed as potentiation of doxorubicin-induced cytotoxicity
Summary of the method: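 Reversal EC50 is the modulator concentration that halves the DOX IC50 in K562/A02 cells, from % DOX IC50 plotted against log modulator concentration. The index divides the MTT IC50 in K562, K562/A02 or HUVEC cells by this EC50.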

Homo sapiens [5] = species on record: Homo sapiens; assay: Inhibition of P-gp in human K562/A02 cells assessed as potentiation of vinblastine-induced cytotoxicity at 1.0 uM after 48 hrs by MTT assay; assay type: cell-based
Summary of the method: (§2)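 K562/A02 cells were exposed for 48 h to DNR, PTX, VLB or CTX at 0, 0.313–20 μM, with or without modulator at 1.0 μM. Viability was measured by MTT at 490 nm, mean ± SD of three independent tests.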

K562/A02 [6] = assay: Potentiation of cyclophosphamide-induced cytotoxicity against human K562/A02 cells at 1.0 uM after 48 hrs by MTT assay; assay type: functional, cell-based; summary of the method: as §2
Homo sapiens [7] = species on record: Homo sapiens; assay: Inhibition of P-gp mediated efflux in human K562/A02 cells assessed as intracellular Rh123 accumulation at 1.0 uM measure up to 90 mins by flow cytometric analysis; assay type: cell-based
Summary of the method: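 K562/A02 cells were loaded with 5 μM Rh123 for 90 min at 37 °C and washed three times. They were then incubated with or without modulator at 37 °C for 5, 10, 25, 30, 60 and 90 min. Retained Rh123 MFI per 10000 cells was measured by flow cytometry. 0.1% DMSO negative control, n = 3.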

K562/A02 [8] = assay: Effect on ABCB1 expression in human K562/A02 cells at 0.1 uM to 2.0 uM after 72 hrs by Western blot analysis; assay type: functional, cell-based
Summary of the method: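 K562/A02 cells were treated 72 h with compound at 0.1, 0.5 or 2.0 μM and lysed in RIPA/PMSF. Lysate (100 μg) was run on gradient SDS-PAGE and probed with anti-ABCB1, with β-tubulin loading control and ECL detection. Expression is given as the ABCB1/β-tubulin band-intensity ratio.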

Rattus norvegicus [9] = assay: AUC(0 to infinity) in Sprague-Dawley rat plasma at 5 mg/kg, iv measured after 24 hrs by LC-MS/MS analysis; assay type: ADME, organism-based; design: dose 5 mg/kg, time infinity, route intravenous; details: in vivo
Summary of the method: (§3)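 Male Sprague-Dawley rats, n = 3 per group, given drug in Tween-80/ethanol/saline (5:10:85, v/v) at 10 mg/kg p.o. or 5 mg/kg i.v. Retro-orbital blood was taken at 5 min to 24 h, and plasma separated at 900g. Samples were spiked with internal standard, methanol-precipitated and quantified by LC-MS/MS. F = (AUCpo/AUCiv)×(dose iv/dose po)×100%.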

[10] = Elimination half life in Sprague-Dawley rat plasma at 5 mg/kg, iv by LC-MS/MS analysis; assay type: ADME, organism-based; details: read-out: beta t1/2 (converted); summary of the method: as §3
[11] = Oral bioavailability in Sprague-Dawley rat plasma at 10 mg/kg measured after 24 hrs by LC-MS/MS analysis; assay type: ADME, organism-based; summary of the method: as §3
[12] = Bioavailability in Sprague-Dawley rat plasma at 5 mg/kg, iv measured after 24 hrs by LC-MS/MS analysis; assay type: ADME, organism-based
Summary of the method: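 Bioavailability was calculated as (AUCpo/AUCiv)×(dose iv/dose po)×100% from male SD rats (n = 3) dosed 5 mg/kg i.v. or 10 mg/kg p.o. in Tween-80/ethanol/saline (5:10:85). Plasma sampled 5 min–24 h was analysed by LC-MS/MS.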

Homo sapiens [13] = species on record: Homo sapiens; assay: Inhibition of P-gp in human K562/A02 cells assessed as potentiation of doxorubicin-induced cytotoxicity at 1.0 uM preincubated for 24 hrs followed by doxorubicin addition measured after 48 hrs by MTT assay; assay type: cell-based
Summary of the method: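 K562/A02 cells (1×10^4 cells per well) were preincubated 24 h with modulator (1.0 μM or 5.0 μM) or PBS. Cells were washed 0 or 3 times with medium and held for 0, 6, 12 or 24 h. A DOX concentration series was then added for 48 h, and viability was read by MTT. Triplicate determinations.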

Rattus norvegicus [14] = assay: Effect on plasma clearance of doxorubicin in Sprague-Dawley rat at 5 mg/kg, iv co-administered with doxorubicin measured after 8 hrs by LC-MS/MS analysis; assay type: ADME, organism-based; details: in vivo
Summary of the method: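 Male SD rats received DOX 10 mg/kg i.v. alone or with modulator 5 mg/kg i.v. Orbital blood was taken at 5 min to 8 h. Plasma DOX was measured by LC-MS/MS with DNR (0.5 μg/mL) as internal standard. Mean ± SD, n = 3.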

AUC (Rattus norvegicus [9]): 1750 ng·h/mL
half-life [10]: 5.9 h
bioavailability [11]: 95.3%
bioavailability [12]: 95.3%
Compound: COc1cc2c(cc1OC)CN(CCc1ccc(Nc3nc(-c4ccncc4)nc4ccccc34)cc1)CC2
viability at 48 h, 1 µM [1]: > 99%
pIC50 (K562): 5.40
pIC50 (K562/A02 [2]): 4.89
pEC50 [3]: 7.24
Ratio IC50/EC50 [4]: 241.6
inhibition (Homo sapiens [5]): Active
Activity (K562/A02 [6]): inactive
inhibition (Homo sapiens [7]): Active
Activity (K562/A02 [8]): inactive
inhibition (Homo sapiens [13]): Active
Activity (Rattus norvegicus [14]): Non-Toxic
